SENP1 FRET inh = blocks the human SENP1 SUMO protease catalytic domain | Q9P0U3 | recombinant SENP1 catalytic domain, CyPet-SUMO1-YPet FRET cleavage | inhibition, % at 10 µM | 360,000 tested, 0.21% active | AID 624204;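 active means inhibition at least 30% at 10 µM, raw YFP signal under a set limit, fluorescence ratio 0.5 to 1.5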
Target sequence (Q9P0U3 419-644 limits assumed): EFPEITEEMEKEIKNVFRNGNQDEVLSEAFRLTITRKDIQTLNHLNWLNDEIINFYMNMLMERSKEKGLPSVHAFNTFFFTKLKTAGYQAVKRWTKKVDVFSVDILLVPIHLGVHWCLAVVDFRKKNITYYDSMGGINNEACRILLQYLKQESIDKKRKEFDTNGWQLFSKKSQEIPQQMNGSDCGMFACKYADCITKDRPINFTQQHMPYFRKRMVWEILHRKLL
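system = hSENP1 catalytic domain, recombinant | reagent = SFCypet-SUMO1-SFYpet substrate at 25 nM | doses = one dose per compound, 10 µM, 0.5% DMSO | incubation = enzyme reaction for 50 min at room temperature, dark | measured by = FRET, CFP and YFP emission | controls = no-enzyme low, enzyme-DMSO high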
hiPSC survival = increases survival of single human iPS cells | hiPSC single-cell survival, ATPlite luminescence; 100% = ROCK inhibitor wells, 0% = DMSO | survival enhancement, % at 20 µM | 360,000 tested, 0.044% active | AID 602274; in the data active means survival enhancement above about 18%;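 further: cells exposed to compounds for 16 hours before the ATP read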
FAS-TE inh = inhibitors of human fatty acid synthase thioesterase domain; inhibition, % at 15 µM; AID 602261; recombinant FAS-TE, OMFH fluorogenic substrate, fluorescence endpoint; 360,000 tested, 0.67% active;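 active means compounds whose normalised, plate-corrected inhibition of enzyme fluorescence in the single-dose primary screen is 50% or more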
Cardio protect = protects H9c2 cardiomyocytes from peroxide injury | 360,000 tested, 0.63% active | AID 588492 | H2O2 injury protection, ATPLite, 2 h | protection from H2O2 cell death, % at 20 µM;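 active means compounds giving at least 50% protection of heart cells from peroxide-induced death in the single-dose screen, raw or plate-pattern-corrected value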
Arr AP2 block = blocks beta-arrestin peptide binding to AP2 adaptin; AID 504490; 340,000 tested, 0.31% active; FITC-arrestin peptide / GST-AP2 beads, flow cytometry; AP2 beta2 appendage carries R879A mutation; inhibition, % at 10 µM;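 active means inhibition above a set limit, near 3 SD of compounds lacking own fluorescence, cut at about 54% in these data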
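System: GST-AP2 R879A glutathione beads; medium: PBS, Tween 20 0.05%, BSA 0.1%; reagent: fluorescein-tagged arrestin peptide at 50 nM final; schedule: pre-incubation 12 min, peptide binding 1 h, room temperature; detection: flow cytometry, FL1 (488/535 nm); read-out: inhibition as reduced fluorescein signal on beads, percent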
NR3A LBD binder = NR3A (human) ligand-binding domain modulation | NR3A LBD differential scanning fluorimetry, Tm shift; 0% = protein alone, 100% = glycine-bound protein | Tm shift relative to glycine control, % at 25 µM | 340,000 tested, 2.5% active | AID 1259313;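 active means melting temperature shift of at least 10% of the positive control shift, at one fixed dose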
Hits are given with their value; – = inactive; · = no result given. Sampled rows, rich in hits. Any-hit rate of the full collection: about 4%.

SMILES	SENP1 FRET inh	hiPSC survival	FAS-TE inh	Cardio protect	Arr AP2 block	NR3A LBD binder
COc1ccc(OC)c(NC(=S)NN2CCN(C)CC2)c1	–	–	–	–	–	–
Cc1[nH]c2ccccc2c1/C=N/NC(=O)c1cccc([N+](=O)[O-])c1	–	–	–	–	–	–
Cc1ccc(C)c(N(CC(=O)Nc2ccc(-c3nc4ccc(C)cc4s3)cc2)S(C)(=O)=O)c1	–	–	–	–	–	23
CC1CCc2c(sc(NC(=O)Cn3nc(C(F)(F)F)c4c3CCCCC4)c2C#N)C1 (stereo not drawn)	–	–	–	–	–	16
COc1cc2c3c(cccc3c1)C(=O)N(CCN1CCCC1)C2=O	–	–	–	–	·	·
Cc1ccc(NC(=O)c2cccc(NC(=O)/C=C/c3ccco3)c2)cc1C	–	–	–	–	–	15
O=C(CCc1nc2ccccc2c(=O)[nH]1)NCC(=O)Nc1ccc(F)c(F)c1	–	–	–	59	–	–
Cc1ccc(SCC(=O)Nc2cccc(C)c2)cc1	–	–	–	–	–	–
COc1ccc(/C=N\NC(=O)c2ccccc2Br)cc1COc1c(F)c(F)cc(F)c1F	–	–	–	–	–	–
Cc1cccnc1Nc1nc(-c2ccc(O)cc2)cs1	–	–	–	–	–	30
COc1ccc(CN2C(=O)c3ccccc3C2c2nnnn2-c2ccc3c(c2)OCCO3)cc1 (stereo not drawn)	–	–	–	·	·	·
O=[N+]([O-])c1ccc(NCCOc2ccccc2Cl)nc1	–	–	–	–	–	16.2
CN(C)S(=O)(=O)c1ccc(Cl)c(C(=O)Nc2nc3ccccc3[nH]2)c1	–	–	–	–	–	–
COc1ccc(NC(=O)Nc2nnc(CC(=O)Nc3ccccc3)s2)cc1	–	–	–	–	–	–
O=[N+]([O-])c1ccc(NN=Cc2cc(Br)ccc2O)nc1	–	–	–	–	–	31
C=CCNC(=O)/C(C#N)=C/c1ccccc1OCc1ccc(C(=O)OC)cc1	–	–	–	–	–	34
Cc1c(C(=O)NCc2ccccc2C(F)(F)F)sc(=O)n1Cc1ccc2ccccc2c1	–	20.5	–	–	·	·
Nc1nc(Nc2cccc(F)c2)nc2ccccc12	–	–	–	–	–	26
Cc1ccccc1/C=N/Nc1ccnc2cc(Cl)ccc12	–	–	–	–	–	–
CN(Cc1ccc(F)cc1)C(=O)c1cccc(S(=O)(=O)NCc2ccccc2)c1	–	–	–	–	–	–
CN=c1c([N+](=O)[O-])nn(-c2ccc3c(c2)OCCO3)n1O	–	–	–	–	–	–
COc1ccc(NC(=O)c2ccc(C(=O)Nc3ccc(OC)cc3OC)cc2)c(OC)c1	–	–	–	–	–	–
COc1ccc(/C=N\NC(=O)c2ccccc2)cc1COc1ccccc1	–	–	–	–	–	–
COc1cccc(C(O)c2nc(-c3ccc(Cl)cc3)cs2)c1 (stereo not drawn)	–	–	–	–	·	·
CCc1nc2c(OCC3COc4ccccc4O3)cccn2c1N(C)C(=O)c1ccc(OC)cc1 (stereo not drawn)	–	–	–	–	·	·
SMILES	SENP1 FRET inh	hiPSC survival	FAS-TE inh	Cardio protect	Arr AP2 block	NR3A LBD binder
CCOc1ccc(Br)cc1S(=O)(=O)Nc1ccc(C(=O)Nc2ccc(C)cc2)cc1	–	–	–	–	–	18
COc1ccc([N+](=O)[O-])cc1NC(=O)C(C)OC(=O)Cc1ccc(OC)c(OC)c1 (stereo not drawn)	–	–	–	–	–	–
COc1ccc(/C=N/NC(=O)c2cc(Br)ccc2O)cc1Cn1cc(Cl)cn1	–	–	–	–	–	21
C[C@@H]1CN([C@@H](C)CO)C(=O)c2cc(NC(=O)Nc3ccccc3)ccc2O[C@@H](C)CCCCO[C@H]1CN(C)C(=O)Nc1ccc(C(F)(F)F)cc1	–	–	–	–	·	·
Cc1cccc(C)c1N1C(=O)c2ccccc2NC(=O)C1C(=O)NCCc1ccccc1F (stereo not drawn)	–	·	·	·	·	·
COc1ccc(/C=C(\C#N)c2nc3ccc(C)cc3[nH]2)cc1Oc1ccc(C(F)(F)F)cc1[N+](=O)[O-]	–	–	–	–	–	18
CC(C)(C)c1ccc(NC(=O)CSc2nnc(-c3n[nH]c4ccccc34)o2)cc1	–	–	–	–	–	175
O=C(NCc1ccccc1OC(F)(F)F)C1CCC(=O)N(Cc2cccc(F)c2)C1 (stereo not drawn)	–	–	–	–	–	–
CCCCn1c(SCC(=O)c2ccc(O)c(O)c2)nc2ccsc2c1=O	–	–	–	92	·	25
COc1ccc(NC(=O)c2ccc(NC(=O)CN3CCN(c4ccccc4)CC3)cc2)cc1	–	–	–	–	–	19
COc1ccc(CN2CC[C@@H]3CN(C(C)=O)[C@H](c4ccccc4Br)C[C@@H]32)cc1	–	–	–	–	·	·
S=C(Nc1ccc2nsnc2c1)NC1CCCCC1	–	–	–	–	–	–
CCN(CC)S(=O)(=O)c1ccc(S(=O)(=O)Nc2ccc3c(c2)oc2ccccc23)cc1	–	–	–	–	–	24
COc1cccc(NC(=O)Cc2ccccc2)c1	–	–	–	–	–	10
O=C1Nc2ccccc2-n2nnnc2C1N1CCc2ccccc2C1 (stereo not drawn)	–	·	·	·	·	·
CCCCC(=O)N(C)c1c(C)nc2ccc(C(=O)Nc3cccc(OC)c3)cn12	–	–	–	–	·	·
COc1ccc(C(CCN(Cc2ccc(OC)c(OC)c2)C(C)=O)c2ccccc2)cc1 (stereo not drawn)	–	–	–	–	–	–
CCc1c(-c2ccc(OC)cc2)ncn1Cc1cccc(-c2ccccc2)c1	–	·	·	·	·	·
Cc1c(C(=O)OCC(=O)Nc2ccc(S(N)(=O)=O)cc2)oc2c1ccc1ccccc12	–	–	–	–	–	18
CC(=O)c1ccc(NC(=O)C(C)OC(=O)c2ccc(NS(=O)(=O)c3ccc(F)c(F)c3)cc2)cc1 (stereo not drawn)	–	–	–	–	–	11
CN(C)S(=O)(=O)c1cc(NC(=O)COC(=O)Cc2ccc(Cl)cc2Cl)ccc1Cl	–	–	–	–	–	–
COC(=O)c1ccc2nc(-c3ccc(F)cc3)c(CC3CCCCC3)n2c1	–	–	–	·	·	·
CCOc1cc(/C=N\NC(=O)c2ccc(NC(=O)C(C)(C)C)cc2)ccc1OC(=O)c1ccc(C)cc1	–	–	–	–	–	–

Source: PubChem (several laboratories)
